Test [1] has as its target Tubulin alpha chain (Sus scrofa, UniProt P02550). Nature of the test: Inhibitory concentration required against tubulin polymerization determined using tubulin assay. In kind it is functional. Put shortly:
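Tubulin polymerization assay. IC50 is the concentration that inhibits extent of assembly by 50% after 20 min at 26 °C. At least two independent experiments per compound.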

The subject of test [2] is HOS. Nature of the test: In vitro percent inhibition evaluated against human bone carcinoma (HOS cell line) at >20 ug/mL. It is filed as functional. Put shortly:
(§1)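 Same SRB cytotoxicity assay, absorbance at 562 nm versus untreated cells. Value is the percentage inhibition at the concentration tested.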

Test [3] concerns SK-MEL-2. Nature of the test: In vitro cytotoxicity evaluated against human melanoma cancer (SKMEL-2 cell line). As to conditions: read-out: ED50 (the source's name). In kind it is functional. Put shortly: (§2)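 SRB assay on human tumour cell lines. Absorbance read at 562 nm and compared with untreated cells. ED50 is the concentration giving a 50% reduction in absorbance.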
Test [4] deals with 1A9. Nature of the test: In vitro cytotoxicity evaluated against human ovarian cancer (1A9 cell line). The conditions noted are these: read-out: ED50 (the source's name). It is filed as functional. Put shortly: as §2
For test [5], the system named is KB. Nature of the test: In vitro percent inhibition evaluated against human epidermoid nasopharynx carcinoma (KB cell line) at >20 ug/mL. It is filed as functional. The method, boiled down:
as §1

The test system of test [6] is MCF7. Nature of the test: In vitro percent inhibition evaluated against human breast cancer (MCF-7 cell line) at >20 ug/mL. In kind it is functional. Put shortly:
as §1

Test [7] has as its system HOS. Nature of the test: In vitro cytotoxicity evaluated against human bone carcinoma (HOS cell line). It is filed as functional. As to conditions: read-out: ED50 (the source's name). Put shortly:
as §2

For test [8], the system named is A549. Nature of the test: In vitro cytotoxicity evaluated against human lung cancer (A549 cell line). In kind it is functional. As to conditions: read-out: ED50 (the source's name). The method, boiled down:
as §2

Test [9] concerns SK-MEL-2. Nature of the test: In vitro percent inhibition evaluated against human melanoma cancer (SKMEL-2 cell line) at >20 ug/mL. It is filed as functional. Put shortly:
as §1

Test [10] relates to MCF7. Nature of the test: In vitro cytotoxicity evaluated against human breast cancer (MCF-7 cell line). In kind it is functional. As to conditions: read-out: ED50 (the source's name). The method, boiled down:
as §2

Test [11] relates to KB. Nature of the test: In vitro cytotoxicity evaluated against human epidermoid nasopharynx carcinoma (KB cell line). In kind it is functional. The conditions noted are these: read-out: ED50 (the source's name). Put shortly:
as §2

In test [12] the test system is A549. Nature of the test: In vitro percent inhibition evaluated against human lung cancer (A549 cell line) at >20 ug/mL. In kind it is functional. Put shortly:
as §1

Test [13] deals with U-87 MG. Nature of the test: In vitro cytotoxicity evaluated against human glioblastoma carcinoma (U87-MG cell line); NA is not active. It is filed as functional, cell-based. The conditions noted are these: U-87MG ATCC. Put shortly:
as §2

Test [14] has as its system HOS. Nature of the test: In vitro cytotoxicity evaluated against human bone carcinoma (HOS cell line); NA is not active. In kind it is functional, cell-based. The method, boiled down:
as §2

The subject of test [15] is 1A9. Nature of the test: In vitro percent inhibition evaluated against human ovarian cancer (1A9 cell line) at >20 ug/mL. It is filed as functional. Put shortly:
as §1

For test [16], the system named is U-87 MG. Nature of the test: In vitro cytotoxicity evaluated against human glioblastoma carcinoma (U87-MG cell line). In kind it is functional, U-87MG ATCC. As to conditions: read-out: ED50 (the source's name). Put shortly: as §2
In test [17] the test system is A549. Nature of the test: In vitro cytotoxicity evaluated against human lung cancer (A549 cell line); NA is not active. In kind it is functional, cell-based. Put shortly: as §2
For test [18], the system named is KB. Nature of the test: In vitro cytotoxicity evaluated against human epidermoid nasopharynx carcinoma (KB cell line); NA is not active. It is filed as functional, cell-based. Put shortly:
as §2

The subject of test [19] is 1A9. Nature of the test: In vitro cytotoxicity evaluated against human ovarian cancer (1A9 cell line); NA is not active. In kind it is functional, cell-based. Put shortly:
as §2

Test [20] has as its system U-87 MG. Nature of the test: In vitro percent inhibition evaluated against human glioblastoma carcinoma (U87-MG cell line) at >20 ug/mL. It is filed as functional, U-87MG ATCC. The method, boiled down: as §1

Converted amounts (≈) assume the structure as drawn. The source made the active and inactive calls. The rule behind the calls is not given here.

The text below walks through data of ChEMBL document CHEMBL1136183, “Antitumor agents. Part 226: synthesis and cytotoxicity of 2-phenyl-4-quinolone acetic acids and their esters” (Bioorg Med Chem Lett, 2003).

Tubulin alpha chain, sequence (P02550 whole entry, looked up): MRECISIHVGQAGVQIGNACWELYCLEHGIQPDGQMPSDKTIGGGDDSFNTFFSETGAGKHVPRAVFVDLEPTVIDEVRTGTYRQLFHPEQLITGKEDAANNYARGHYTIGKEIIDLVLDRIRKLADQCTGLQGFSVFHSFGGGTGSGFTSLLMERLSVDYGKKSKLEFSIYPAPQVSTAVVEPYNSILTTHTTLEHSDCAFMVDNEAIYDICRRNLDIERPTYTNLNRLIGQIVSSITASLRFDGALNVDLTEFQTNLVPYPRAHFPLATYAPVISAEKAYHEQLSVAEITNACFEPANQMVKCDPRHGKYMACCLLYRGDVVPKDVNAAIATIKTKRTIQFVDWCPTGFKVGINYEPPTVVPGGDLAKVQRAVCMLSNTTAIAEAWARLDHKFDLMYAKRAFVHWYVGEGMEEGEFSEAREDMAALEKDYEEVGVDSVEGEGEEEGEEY

As for `COC(=O)Cc1cccc2c(O)cc(-c3ccccc3F)nc12`, in test [1], half-maximal inhibition (IC50) required 5.5 µM. Moreover, the Inhibition is 18% in test [2]; 29% in test [5]; 14% in [6]; 11% in [9]; 22% in test [12]. The EC50 was over 10 µg/mL in test [3]; 7.5 µg/mL (≈ 24.1 µM) in test [4]; over 10 µg/mL in [7]; over 10 µg/mL in test [8]; over 10 µg/mL in test [10]; over 10 µg/mL in test [11]. Besides, the ED50 entry in [13] is “inactive”.

The compound `O=C(O)Cc1ccc2c(O)cc(-c3ccccc3F)nc2c1` displayed an IC50 in test [1] of 10 µM. For the same compound, the ED50 entry in [14] and in test [13] was “inactive” each time. Besides, the EC50 in test [3], in test [4], in [8], in test [10] and in [11] was over 20 µg/mL in each case. The Inhibition was 8% in test [5]; 13% in test [6]; 14% in test [9]; 21% in test [12]; 15% in [15].

In test [1], `O=C(O)Cc1cccc2c(O)cc(-c3ccccc3)nc12` came in with an IC50 of over 40 µM. In addition, the EC50 in [3] stood at 0.06 µg/mL (≈ 0.215 µM); in test [4], 0.04 µg/mL (≈ 0.143 µM); in [16], 0.12 µg/mL (≈ 0.43 µM); in test [7] it was 0.07 µg/mL (≈ 0.251 µM); in test [8], 0.11 µg/mL (≈ 0.394 µM); in [10], 0.44 µg/mL (≈ 1.58 µM). The EC50 in test [11] stood at 0.04 µg/mL (≈ 0.143 µM).

In turn, `COC(=O)Cc1cccc2c(O)cc(-c3ccccc3)nc12` registered an IC50 in test [1] of 30 µM. The ED50 result in [17] and in [13] was “inactive” each time. The Inhibition stood at 7% in test [2]; 8% in [5]; 15% in [6]; 12% in test [9]; 30% in test [15]. Besides, the EC50 in test [3], in test [4], in test [7], in test [10] and in test [11] was over 20 µg/mL throughout.

Regarding `O=C(O)Cc1cccc2nc(-c3ccccc3F)cc(O)c12`, the ED50 result in test [18], in test [14], in [19] and in test [13] was “inactive” each time. The compound also gave a concentration for half-maximal inhibition (IC50) in test [1] of over 40 µM. Besides, the EC50 in test [3], in test [8] and in [10] was over 20 µg/mL each time. The results for the Inhibition in [6], in test [9] and in test [12] were 7%, 9% and 8%, respectively.

In test [1], `O=C(O)Cc1cccc2c(O)cc(-c3ccccc3F)nc12` yielded an IC50 of over 40 µM. The EC50 is 0.05 µg/mL (≈ 0.168 µM) in test [3]; 0.02 µg/mL (≈ 0.0673 µM) in test [4]; 0.07 µg/mL (≈ 0.235 µM) in [16]; 0.04 µg/mL (≈ 0.135 µM) in test [7]; 0.06 µg/mL (≈ 0.202 µM) in test [8]; 0.12 µg/mL (≈ 0.404 µM) in test [10]. In addition, the EC50 in test [11] was 0.03 µg/mL (≈ 0.101 µM).

The compound `O=C(O)Cc1ccc2nc(-c3ccccc3F)cc(O)c2c1` yielded an IC50 in test [1] of 5.2 µM. Besides, the Inhibition in test [2] worked out at 15%; in test [5], 36%; in [6], 16%; in test [9], 17%; in test [12] it was 24%; in [20], 9%. Also, in test [15], the Inhibition is given as 37%. In addition, the EC50 in [3], in test [4], in test [16], in test [7], in test [8] and in test [10] was over 20 µg/mL each time. The EC50 in test [11] is over 20 µg/mL.

A word on the IC50: it is the concentration that inhibits the measured activity by half. Usually Inhibition stands for the share of the control response that was lost under treatment. Read a low Inhibition as little suppression.
